Source: PubChem BioAssay (several laboratories)
ADAM17 inh: inhibits human ADAM17 | P78536 | recombinant ADAM17, EDANS/DABCYL FRET peptide cleavage | inhibition, % at 6.95 µM | 0.83% of 370,000 active | AID 720648;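 active means inhibition above the mean of compounds lying between control limits plus 3 SD, set per campaign, cut at about 8.5% in these data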;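 further: 0% = DMSO-only wells as the low control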
Target sequence (P78536 215-824 limits assumed): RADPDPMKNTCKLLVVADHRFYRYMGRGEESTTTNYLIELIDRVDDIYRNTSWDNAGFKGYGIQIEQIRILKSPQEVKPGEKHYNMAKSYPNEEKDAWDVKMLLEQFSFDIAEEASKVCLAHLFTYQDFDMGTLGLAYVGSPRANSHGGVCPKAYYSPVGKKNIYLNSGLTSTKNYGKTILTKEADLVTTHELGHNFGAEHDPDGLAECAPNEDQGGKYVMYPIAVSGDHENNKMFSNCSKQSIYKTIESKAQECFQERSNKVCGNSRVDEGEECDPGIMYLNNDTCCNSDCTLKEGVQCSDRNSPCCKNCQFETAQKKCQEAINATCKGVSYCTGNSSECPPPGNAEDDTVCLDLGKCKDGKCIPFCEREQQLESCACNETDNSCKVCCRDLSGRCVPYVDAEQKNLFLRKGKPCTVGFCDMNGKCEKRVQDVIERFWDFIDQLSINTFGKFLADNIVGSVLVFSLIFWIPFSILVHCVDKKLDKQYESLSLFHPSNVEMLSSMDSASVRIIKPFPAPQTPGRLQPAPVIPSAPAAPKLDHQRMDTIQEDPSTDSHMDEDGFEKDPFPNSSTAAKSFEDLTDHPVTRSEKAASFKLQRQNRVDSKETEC
DDE Tn7 FP inh: DD(E)-Tn7 binding inhibition, primary FP screen; P02675; FP displacement of FITC-Tn7 peptide from fibrin DD(E); 0% = median of compound wells per plate; inhibition, % at 8.3 µM; 0.13% of 370,000 active; AID 720508;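 active means inhibition above the mean of compounds falling within the control limits plus 3 SD of them, cut at about 14% in these data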;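 further: 0% = plate median of compound wells and 100% = 10 µM Aha-Tn7 peptide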
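System: human fibrin DD(E); quantity: Fibrin-DD(E) at 2 µM final; also added: fluorescent Tn7 probe at 0.1 µM; compound dosing: single nominal test concentration of 8.3 µM per compound; schedule: 10 min preincubation, 3 h with tracer, room temperature; detection: fluorescence polarization of the labelled Tn7 tracer; repeats: one replicate per compound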
MT1-MMP act inh: blocks activation of human MT1-MMP; P50281; 0.061% of 360,000 active; GFP/RFP ratio change, % at 20 µM; HT1080 RFP-PRO-GFP cells, GFP/RFP ratio fluorescence, overnight; percent of plate control window, DMSO zero;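 active means GFP/RFP ratio change of at least 30% with cell ATP level not reduced by more than half and red fluorescence within 50% of control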
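Material: RFP-PRO-GFP reporter HT1080 cells. Dosing: single-point 20 µM compound, 1% DMSO. Controls: DMSO and RFP-L50D-GFP cell wells. Timing: cells overnight before dosing, compound overnight, 37 °C, 5% CO2. Measure: GFP/RFP fluorescence ratio.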
ADAM10 inh: ADAM10 inhibition, QFRET primary screen; recombinant ADAM10, EDANS/DABCYL FRET peptide cleavage, 3 h; inhibition, % at 7 µM; 0.62% of 370,000 active; AID 720582;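 active means inhibition above a per-campaign cutoff equal to the mean of compounds falling between control-based bounds plus 3 SD, cut at about 20% in these data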;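 further: 0% = DMSO wells while the 100% control is not disclosed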
Tn6 DDE FP: inhibitors of Tn6 peptide binding to human fibrin DD(E); Fibrin DD(E) TRITC-Tn6 fluorescence polarization displacement; AID 720509; inhibition, % at 8.3 µM; 0.21% of 370,000 active;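 active means inhibition above a per-campaign cutoff: mean of compounds within control limits plus 3 SD, cut at about 15% in these data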;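 further: 0% = median of all compound wells on the plate and 100% = blocking peptide control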
ADAM10 ctr: ADAM10 inhibition, counter-screen for ADAM17 exosite hits; shares compounds with ADAM17 inh; recombinant ADAM10, EDANS/DABCYL FRET peptide cleavage, 3 h; inhibition, % at 6.95 µM; 47% of 2,900 active;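 active means mean inhibition over the triplicate runs exceeds the activity threshold set in the earlier primary screen, cut at about 20% in these data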;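 further: 0% = DMSO wells and 100% = marimastat wells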
ADAM17 confirm: human ADAM17 inhibition, confirmation; shares compounds with ADAM17 inh; recombinant ADAM17, EDANS/DABCYL QFRET peptide cleavage; inhibition, % at 6.95 µM; 65% of 2,900 active;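 active means mean inhibition across replicates above the hit cutoff set in the primary screen, cut at about 8.5% in these data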;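 further: 0% = DMSO wells and 100% = marimastat wells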
* hit, by the source's call. Shown are actives, neighbours in structure and some others; about 1.6% of the full set was active somewhere.

How did COc1cccc([C@@H]2NC(=O)C/C=C/[C@H](C)[C@H](c3cccc(OC)c3)NC(=O)C/C=C/[C@@H]2C)c1 do in these assays?
ADAM17 inh: -0.5; DDE Tn7 FP inh: 7.6; ADAM10 inh: 10.5; Tn6 DDE FP: 8.1

Results for COC(=O)c1ccccc1NC(=O)CSc1nc(Nc2ccccc2)nc(N2CCOCC2)n1 ?
ADAM17 inh: 8.7*; DDE Tn7 FP inh: -10.0; MT1-MMP act inh: -1.2; ADAM10 inh: 17.8; Tn6 DDE FP: -11.3; ADAM10 ctr: 16.3; ADAM17 confirm: 9.1*

How did C=CCn1c(COc2ccc(Cl)cc2)nnc1SCC(=O)c1ccc(-c2ccccc2)cc1 do in these assays?
ADAM17 inh: 2.6; DDE Tn7 FP inh: -3.2; ADAM10 inh: 1.3; Tn6 DDE FP: 3.3

How did COc1cc(NC(=O)Cn2nnc(-c3ccccc3N)n2)cc(OC)c1 do in these assays?
ADAM17 inh: 9.6*; DDE Tn7 FP inh: -3.4; MT1-MMP act inh: -1.2; ADAM10 inh: 17.6; Tn6 DDE FP: 1.4; ADAM10 ctr: 0.0; ADAM17 confirm: 1.0

How did Cc1csc(NC(=O)CCn2c(=O)oc3ccc(Cl)cc32)n1 do in these assays?
ADAM17 inh: 8.7*; DDE Tn7 FP inh: 4.7; MT1-MMP act inh: 5.3; ADAM10 inh: -5.6; Tn6 DDE FP: -2.2; ADAM10 ctr: -2.9; ADAM17 confirm: 1.2

Results for O=c1[nH]c(=S)[nH]c2nc(-c3ccccc3)cnc12 ?
ADAM17 inh: -12.9; DDE Tn7 FP inh: -2.2; MT1-MMP act inh: 5.3; ADAM10 inh: -47.1; Tn6 DDE FP: 0.5

What do the screens show for `O=C1c2ccccc2-c2onc3ccc(NCc4ccco4)c1c23`?
MT1-MMP act inh: 77.5

Results for CN(c1ccc(C(=O)Nc2ccc3c(c2)OCCO3)cc1)S(C)(=O)=O ?
ADAM17 inh: 9.4*; DDE Tn7 FP inh: -0.9; MT1-MMP act inh: -2.2; ADAM10 inh: 9.9; Tn6 DDE FP: -1.2; ADAM10 ctr: 0.6; ADAM17 confirm: 1.9

What do the screens show for `C[C@@H]1CN([C@@H](C)CO)C(=O)CCCn2cc(nn2)CO[C@H]1CN(C)C(=O)Nc1ccc(-c2cccs2)cc1`?
ADAM17 inh: -10.5; DDE Tn7 FP inh: 7.3; ADAM10 inh: -50.3; Tn6 DDE FP: 1.1

Results for C[C@H](c1ccccc1)N1C[C@@H](COCc2ccccc2)Oc2cccc(F)c2S1(=O)=O ?
ADAM17 inh: 1.0; DDE Tn7 FP inh: 2.0; ADAM10 inh: -5.1; Tn6 DDE FP: 5.4

Results for C[C@H]1COC(=O)[C@@H](Cc2ccc(F)cc2)C/C=C\C[C@@H](CC(=O)NCCO)C(=O)N1 ?
ADAM17 inh: -3.6; DDE Tn7 FP inh: 0.2; MT1-MMP act inh: -0.2; ADAM10 inh: -2.6; Tn6 DDE FP: -2.1

How did COCCCN1CCC2(CCC(c3ccccc3)CC2)C1=O (configuration not stated) do in these assays?
ADAM17 inh: 4.6; DDE Tn7 FP inh: 6.2; ADAM10 inh: 8.5; Tn6 DDE FP: 6.1

How did COc1ccc(N=C2SC(CC(=O)Nc3ccc(F)cc3)C(=O)N2Cc2ccco2)cc1 (configuration not stated) do in these assays?
ADAM17 inh: 12.2*; DDE Tn7 FP inh: -3.6; MT1-MMP act inh: -2.4; ADAM10 inh: 14.6; Tn6 DDE FP: -5.1; ADAM10 ctr: 17.9; ADAM17 confirm: 12.8*

What do the screens show for `COc1cccc(CC(=O)N(Cc2ccccc2)c2ccccc2C(=O)Nc2cc(OC)ccc2OC)c1`?
ADAM17 inh: 12.3*; DDE Tn7 FP inh: 3.5; ADAM10 inh: 2.9; Tn6 DDE FP: 4.7; ADAM10 ctr: 8.0; ADAM17 confirm: 13.3*

How did COc1ccc(N(C)S(=O)(=O)c2cccc(C(=O)OC(C(=O)Nc3cc(C)cc(C)c3)c3ccccc3)c2)cc1 (configuration not stated) do in these assays?
ADAM17 inh: 8.6*; DDE Tn7 FP inh: -10.7; MT1-MMP act inh: -3.7; ADAM10 inh: 16.4; Tn6 DDE FP: 2.7; ADAM10 ctr: 19.4; ADAM17 confirm: 12.7*

What do the screens show for `Cc1ccc(S(=O)(=O)N(C)[C@H]2C[C@H]3c4cc(N5CCOCC5)ccc4CCN3C[C@H]2[C@H](C)O)cc1`?
ADAM17 inh: 1.0; DDE Tn7 FP inh: -0.8; ADAM10 inh: 3.8; Tn6 DDE FP: -2.5

How did CCN(CC)c1ccc(NC(=O)c2cc3c(OC)cccc3[nH]2)cc1 do in these assays?
ADAM17 inh: 16.9*; DDE Tn7 FP inh: 7.6; MT1-MMP act inh: 6.2; ADAM10 inh: 18.1; Tn6 DDE FP: -12.0; ADAM10 ctr: 6.5; ADAM17 confirm: 8.2

What do the screens show for `CCN(c1ccc(NC(=O)COC(=O)C2CCN(c3ccc(C(F)(F)F)cn3)CC2)cc1)C(C)C`?
ADAM17 inh: 8.9*; DDE Tn7 FP inh: -10.4; MT1-MMP act inh: 4.6; ADAM10 inh: 11.2; Tn6 DDE FP: 0.7; ADAM10 ctr: 36.6*; ADAM17 confirm: 17.9*

What do the screens show for `O=C(Nc1cccc(S(=O)(=O)Nc2ccccc2Cl)c1)c1ccc(N2CCCC2)c([N+](=O)[O-])c1`?
ADAM17 inh: 11.2*; DDE Tn7 FP inh: -0.3; MT1-MMP act inh: 1.5; ADAM10 inh: 18.4; Tn6 DDE FP: -9.5; ADAM10 ctr: 40.8*; ADAM17 confirm: 23.8*

Results for CC(C)(Oc1ccc(Cl)cc1)C(=O)OCC(=O)Nc1ncc(Cl)cc1Cl ?
ADAM17 inh: 9.9*; DDE Tn7 FP inh: -5.6; MT1-MMP act inh: -6.5; ADAM10 inh: 14.7; Tn6 DDE FP: -8.7; ADAM10 ctr: -0.2; ADAM17 confirm: 0.3

How did Clc1ccc(-n2c(SCc3cccc4ccccc34)nnc2-c2ccccn2)cc1 do in these assays?
ADAM17 inh: 11.2*; DDE Tn7 FP inh: 1.5; ADAM10 inh: 10.3; Tn6 DDE FP: -3.0; ADAM10 ctr: 26.6*; ADAM17 confirm: 14.1*

What do the screens show for `CC1(C(=O)NS(=O)(=O)Cc2ccccc2)CCN1C(=O)C1(c2ccc(Cl)cc2)CC1` (configuration not stated)?
ADAM17 inh: 9.6*; DDE Tn7 FP inh: -9.5; MT1-MMP act inh: -1.7; ADAM10 inh: 14.1; Tn6 DDE FP: -4.5; ADAM10 ctr: -5.3; ADAM17 confirm: -0.1

What do the screens show for `CN(C)S(=O)(=O)c1ccc(S(=O)(=O)Nc2ccc3c(c2)oc2ccccc23)cc1`?
ADAM17 inh: 9.2*; DDE Tn7 FP inh: -7.8; MT1-MMP act inh: -2.6; ADAM10 inh: 19.3; Tn6 DDE FP: -0.6; ADAM10 ctr: 34.4*; ADAM17 confirm: 17.0*
